According to ChEMBL document CHEMBL4368928, “New hybrid trifluoromethylquinolines as antiplasmodium agents” (Bioorg Med Chem, 2019):

Columns and labels:
Plasmodium falciparum = experiment: Antimalarial activity against chloroquine-resistant and mefloquine-sensitive Plasmodium falciparum W2 ring stage form infected in human erythrocytes by spectrophotometric analysis; format: functional, organism-based
Summary of the method: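 W2 clone grown in A+ human erythrocytes in RPMI 1640 with 1% Albumax II. Sorbitol-synchronized rings at 1.5% hematocrit and 0.05% parasitemia; compounds from 10 mg/mL DMSO stock, final 0.02% DMSO; triplicate per dose. Growth read by anti-HRPII ELISA (TMB, A450) versus drug-free cultures; IC50 from sigmoid dose-response fits.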

[1] = Cytotoxicity in African green monkey BGM cells assessed as reduction in cell viability incubated for 24 hrs by MTT assay; format: cell-based; conditions: Chlorocebus aethiops
Summary of the method: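 BGM monkey kidney cells kept in RPMI 1640 with 10% heat-inactivated fetal serum at 37 °C, 5% CO2. Seeded at 5 × 10^3 cells/well and allowed to adhere 18 h. Exposed 24 h to 200–25 μg/mL from a 20 mg/mL DMSO stock. MTT added for 3 h, formazan dissolved in DMSO, OD read at 570/630 nm. Viability as % of untreated control; EC50 derived from this.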

[2] = Selectivity index, ratio of EC50 for African green monkey BGM cells to IC50 for chloroquine-resistant mefloquine-sensitive Plasmodium falciparum W2 ring stage form infected in human erythrocytes; format: toxicity, cell-based; conditions: read-out: Selectivity Index
Summary of the method: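 SI = BGM EC50 / W2 IC50. BGM cells seeded at 5 × 10^3/well, adhered 18 h, exposed 24 h at 37 °C, 5% CO2 to 200–25 µg/mL (20 mg/mL DMSO stock). MTT added 3 h, formazan in DMSO, OD 570/630 nm; viability as % untreated. W2 IC50 from HRPII ELISA on synchronized rings.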

Plasmodium berghei [3] = experiment: Antimalarial activity against Plasmodium berghei NK65 infected in mouse assessed as reduction in parasite growth at 50 mg/kg, po administered daily for 3 consecutive days and measured on day 5 post parasite inoculation relative to control; format: functional; design: scale not given: the % may be the effect or the level left
Summary of the method: (§1)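 Suppressive test: mice inoculated i.p. with 1 × 10^5 P. berghei NK65-infected erythrocytes, randomized about 24 h later to groups of five. Dosed orally once daily for three consecutive days, freshly diluted in 3% DMSO in RPMI; vehicle controls included. Parasitemia was read on days 5, 7 and 9 from Giemsa-stained, methanol-fixed tail-blood thin smears at 1000X. Inhibition is given relative to untreated mice, taken as 100% growth.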

Plasmodium berghei [4] = experiment: Antimalarial activity against Plasmodium berghei NK65 infected in mouse assessed as reduction in parasite growth at 50 mg/kg, po administered daily for 3 consecutive days and measured on day 7 post parasite inoculation relative to control; format: functional; design: scale not given: the % may be the effect or the level left; summary of the method: as §1
Plasmodium berghei [5] = experiment: Antimalarial activity against Plasmodium berghei NK65 infected in mouse assessed as reduction in parasite growth at 50 mg/kg, po administered daily for 3 consecutive days and measured on day 9 post parasite inoculation relative to control; format: functional; design: scale not given: the % may be the effect or the level left; summary of the method: as §1
Plasmodium berghei [6] = experiment: Antimalarial activity against Plasmodium berghei NK65 infected in mouse assessed as parasite survival at 50 mg/kg, po administered daily for 3 consecutive days (reference value: 13+/- 3 days); format: functional
Summary of the method: (§2)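 P. berghei NK65 (weekly blood passage); mice infected i.p. with 1 × 10^5 infected erythrocytes, grouped five per cage about 24 h later. Dosed orally once daily for three days in 3% DMSO/RPMI: test compounds at 50 mg/kg, CQ and MQ at 20 mg/kg, vehicle controls. Tail-blood Giemsa thin smears on days 5, 7 and 9; survival recorded in days.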

Plasmodium berghei [7] = experiment: Antimalarial activity against Plasmodium berghei NK65 infected in mouse assessed as reduction in parasite growth at 20 mg/kg, po administered daily for 3 consecutive days and measured on day 5 post parasite inoculation relative to control; format: functional; design: scale not given: the % may be the effect or the level left; summary of the method: as §1
Plasmodium berghei [8] = experiment: Antimalarial activity against Plasmodium berghei NK65 infected in mouse assessed as reduction in parasite growth at 20 mg/kg, po administered daily for 3 consecutive days and measured on day 7 post parasite inoculation relative to control; format: functional; design: scale not given: the % may be the effect or the level left; summary of the method: as §1
Plasmodium berghei [9] = experiment: Antimalarial activity against Plasmodium berghei NK65 infected in mouse assessed as reduction in parasite growth at 20 mg/kg, po administered daily for 3 consecutive days and measured on day 9 post parasite inoculation relative to control; format: functional; design: scale not given: the % may be the effect or the level left; summary of the method: as §1
Plasmodium berghei [10] = experiment: Antimalarial activity against Plasmodium berghei NK65 infected in mouse assessed as parasite survival at 20 mg/kg, po administered daily for 3 consecutive days (reference value: 13+/- 3 days); format: functional; summary of the method: as §2

| Compound | IC50 (Plasmodium falciparum) | EC50 [1] | selectivity ratio [2] | Activity (Plasmodium berghei [3]) | Activity (Plasmodium berghei [4]) | Activity (Plasmodium berghei [5]) | Survival (Plasmodium berghei [6]) | Activity (Plasmodium berghei [7]) | Activity (Plasmodium berghei [8]) | Activity (Plasmodium berghei [9]) | Survival (Plasmodium berghei [10]) |
| --- | --- | --- | --- | --- | --- | --- | --- | --- | --- | --- | --- |
| Fc1ccc(Nc2cc(C(F)(F)F)nc3c(C(F)(F)F)cccc23)cc1 | 16 µM | < 42.8 µM | < 2.67 | – | – | – | – | – | – | – | – |
| COc1ccc(Nc2cc(C(F)(F)F)nc3c(C(F)(F)F)cccc23)cc1OC | 4.8 µM | 130 µM | 27 | – | – | – | – | – | – | – | – |
| FC(F)(F)c1cc(Nc2ccccc2)c2cccc(C(F)(F)F)c2n1 | 28 µM | < 22.5 µM | < 0.83 | – | – | – | – | – | – | – | – |
| FC(F)(F)c1cc(N2CCNCC2)c2cccc(C(F)(F)F)c2n1 | 31.5 µM | 17.2 µM | 0.5 | – | – | – | – | – | – | – | – |
| Cc1nnc(Nc2cc(C(F)(F)F)nc3c(C(F)(F)F)cccc23)[nH]1 | 0.083 µM | 11 µM | 132 | 66% | 30% | 23% | 19 days | – | – | – | – |
| Cc1nnc(Nc2cc(C(F)(F)F)nc3c(C(F)(F)F)cccc23)s1 | 1.8 µM | 1.5 µM | 0.8 | – | – | – | – | – | – | – | – |
| FC(F)(F)c1cc(N2CCOCC2)c2cccc(C(F)(F)F)c2n1 | > 143 µM | 1680 µM | < 11.7 | – | – | – | – | – | – | – | – |
| FC(F)(F)c1cc(Nc2ncccn2)c2cccc(C(F)(F)F)c2n1 | 8.4 µM | > 559 µM | > 66.5 | 61% | 35% | 31% | 13 days | – | – | – | – |
| FC(F)(F)c1cc(NC2CCCCC2)c2cccc(C(F)(F)F)c2n1 | 11 µM | 127 µM | 11.5 | – | – | – | – | – | – | – | – |
| O[C@@H](c1cc(C(F)(F)F)nc2c(C(F)(F)F)cccc12)[C@H]1CCCCN1 (relative stereo) [(S,R)-MEFLOQUINE] | 0.019 µM | 15 µM | 789 | – | – | – | – | 98% | 98% | 99% | >30 days |
| FC(F)(F)c1cc(Nc2ccccc2C(F)(F)F)c2cccc(C(F)(F)F)c2n1 | 33 µM | < 18.9 µM | < 0.57 | – | – | – | – | – | – | – | – |
| Oc1ccc(Nc2cc(C(F)(F)F)nc3c(C(F)(F)F)cccc23)cc1 | 24.1 µM | 672 µM | < 27.9 | – | – | – | – | – | – | – | – |
| FC(F)(F)c1cc(Nc2ccc3ccccc3c2)c2cccc(C(F)(F)F)c2n1 | 9.6 µM | 12.3 µM | 1.2 | – | – | – | – | – | – | – | – |
| FC(F)(F)c1cc(Nc2ccccn2)c2cccc(C(F)(F)F)c2n1 | 19.6 µM | < 44.8 µM | < 2.29 | – | – | – | – | – | – | – | – |
| FC(F)(F)c1cc(Nc2nnc[nH]2)c2cccc(C(F)(F)F)c2n1 | 2.9 µM | < 23.1 µM | < 8 | – | – | – | – | – | – | – | – |
| FC(F)(F)c1cc(Nc2nnc(C(F)(F)F)[nH]2)c2cccc(C(F)(F)F)c2n1 | 11.5 µM | 84.2 µM | 7.3 | – | – | – | – | – | – | – | – |
| FC(F)(F)c1cc(Nc2ccncc2)c2cccc(C(F)(F)F)c2n1 | 8.4 µM | > 560 µM | > 66.7 | 25% | 42% | 11% | 15 days | – | – | – | – |
| CCN(CC)CCCC(C)Nc1ccnc2cc(Cl)ccc12 (stereo not given) [CHLOROQUINE] | – | 907 µM | – | – | – | – | – | 99% | 99% | 84% | 24 days |
| Clc1ccc2c(Nc3ccncc3)ccnc2c1 | 11.7 µM | 784 µM | 67 | – | – | – | – | – | – | – | – |
